Reference: ChEMBL document CHEMBL3085696, “Aurora isoform selectivity: design and synthesis of imidazo[4,5-b]pyridine derivatives as highly selective inhibitors of Aurora-A kinase in cells” (J Med Chem, 2013)

Legend:
Aurora kinase A [1] = target: Aurora kinase A (Homo sapiens, UniProt O14965, R220K); assay: Inhibition of autophosphorylation of aurora-A R220K mutant at T288 in human HCT116 cells after 2 hrs; assay type: cell-based, HCT-116
Method in brief: (§1)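 Cells transfected with N-terminal Myc-tagged Aurora-A (wild type or T217E, L215R or R220K mutant, made by Quikchange mutagenesis), then exposed to a range of inhibitor concentrations for 2 h. Lysed in LDS sample buffer, sonicated, boiled, run on LDS-PAGE and blotted to nitrocellulose. Probed with anti-P-T288 (Aurora-A autophosphorylation) and anti-P-histone H3 S10 (Aurora-B substrate) antibodies. Blots quantified and IC50 fitted.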

Aurora kinase A [2] = target: Aurora kinase A (Homo sapiens, UniProt O14965, L215R); assay: Inhibition of autophosphorylation of aurora-A L215R mutant at T288 in human HCT116 cells after 2 hrs; assay type: cell-based, HCT-116; method in brief: as §1
Aurora kinase A [3] = target: Aurora kinase A (Homo sapiens, UniProt O14965, T217E); assay: Inhibition of autophosphorylation of aurora-A T217E mutant at T288 in human HeLa cells after 2 hrs; assay type: cell-based; method in brief: as §1
Mus musculus = assay: Volume of distribution in Balb/C mouse at 5 mg/kg, iv and po; assay type: ADME, organism-based; parameters: dose 5 mg/kg, route oral; details: in vivo
Method in brief: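 Female Balb/C mice given 5 mg/kg po or iv in 10% DMSO/5% Tween 20 in saline. Terminal cardiac-puncture plasma taken at 5, 15, 30 min and 1, 2, 4, 6, 24 h. Methanol precipitation with olomoucine internal standard. Analysis by LC/MS (ESI+ MRM).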

[4] = Antiproliferative activity against human MV411 cells; assay type: functional; details: MV4-11
[5] = target: T1, Receptor-type tyrosine-protein kinase FLT3 (Homo sapiens, UniProt P36888); assay: Inhibition of FLT3 (unknown origin) at 1 uM
T1 sequence (P36888 whole entry): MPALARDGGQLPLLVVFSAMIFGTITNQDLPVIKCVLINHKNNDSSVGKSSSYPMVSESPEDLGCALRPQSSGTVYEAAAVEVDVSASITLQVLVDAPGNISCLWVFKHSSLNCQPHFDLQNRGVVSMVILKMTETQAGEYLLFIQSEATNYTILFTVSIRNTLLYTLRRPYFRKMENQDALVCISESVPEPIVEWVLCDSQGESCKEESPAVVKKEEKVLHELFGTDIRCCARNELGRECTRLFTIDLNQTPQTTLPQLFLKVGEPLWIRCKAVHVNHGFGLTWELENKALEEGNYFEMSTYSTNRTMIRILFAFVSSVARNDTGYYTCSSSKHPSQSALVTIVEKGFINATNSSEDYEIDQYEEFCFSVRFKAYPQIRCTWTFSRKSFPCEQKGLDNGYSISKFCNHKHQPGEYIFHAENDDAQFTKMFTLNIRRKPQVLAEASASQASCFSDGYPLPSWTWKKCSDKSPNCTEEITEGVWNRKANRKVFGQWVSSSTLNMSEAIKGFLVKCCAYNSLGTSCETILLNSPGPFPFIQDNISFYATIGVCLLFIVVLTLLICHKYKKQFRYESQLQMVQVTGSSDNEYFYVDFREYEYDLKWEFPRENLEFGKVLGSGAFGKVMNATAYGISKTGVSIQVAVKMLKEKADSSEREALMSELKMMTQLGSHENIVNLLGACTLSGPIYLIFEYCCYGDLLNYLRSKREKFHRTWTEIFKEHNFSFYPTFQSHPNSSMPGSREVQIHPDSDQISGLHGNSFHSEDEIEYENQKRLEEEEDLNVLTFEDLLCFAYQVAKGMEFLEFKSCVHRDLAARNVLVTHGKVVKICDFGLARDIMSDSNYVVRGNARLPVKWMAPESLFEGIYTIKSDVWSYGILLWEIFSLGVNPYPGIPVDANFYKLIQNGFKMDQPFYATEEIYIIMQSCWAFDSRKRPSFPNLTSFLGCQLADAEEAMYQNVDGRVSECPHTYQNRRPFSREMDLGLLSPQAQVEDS
Method in brief: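 Single-concentration (1 μM) profiling within a 110-kinase selectivity panel; activity expressed as percent inhibition of each kinase.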

HCT-116 = assay: Antiproliferative activity against human HCT116 cells; assay type: functional
Aurora kinase B [6] = target: T2, Aurora kinase B (Homo sapiens, UniProt Q96GD4); assay: Inhibition of N-terminal Myc tagged aurora-B-mediated histone H3 phosphorylation at S10 in human HCT116 cells after 2 hrs; assay type: cell-based, HCT-116; method in brief: as §1
Aurora kinase A [7] = target: T3, Aurora kinase A (Homo sapiens, UniProt O14965); assay: Inhibition of autophosphorylation of N-terminal Myc tagged aurora-A at T288 in human HCT116 cells after 2 hrs; assay type: cell-based, HCT-116
T3 sequence (O14965 whole entry): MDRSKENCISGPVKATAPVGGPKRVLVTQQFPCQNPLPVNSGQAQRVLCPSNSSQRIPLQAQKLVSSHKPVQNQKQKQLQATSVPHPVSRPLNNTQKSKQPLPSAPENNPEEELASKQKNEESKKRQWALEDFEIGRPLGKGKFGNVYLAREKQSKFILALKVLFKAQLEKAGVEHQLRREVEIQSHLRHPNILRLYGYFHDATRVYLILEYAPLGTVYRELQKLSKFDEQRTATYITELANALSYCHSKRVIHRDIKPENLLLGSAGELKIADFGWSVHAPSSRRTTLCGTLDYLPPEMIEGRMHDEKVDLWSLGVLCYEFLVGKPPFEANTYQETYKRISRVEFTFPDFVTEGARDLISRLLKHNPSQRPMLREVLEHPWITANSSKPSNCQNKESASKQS
Method in brief: (§2)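 Cells transfected with Myc-tagged Aurora-A (wild type or T217E, L215R, R220K mutants) and treated with inhibitor concentrations for 2 h. Lysed in LDS buffer; SDS-type PAGE and western blot. Blots probed for P-T288 (Aurora-A autophosphorylation) and phospho-histone H3 S10 (Aurora-B substrate). Blots quantified; IC50 derived; ratio taken as H3 IC50 over T288 IC50.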

Aurora kinase B [8] = target: T2, Aurora kinase B; assay: Inhibition of N-terminal Myc tagged aurora-B-mediated histone H3 phosphorylation at S10 in human HeLa cells after 2 hrs; assay type: cell-based; method in brief: as §2
Aurora kinase A [9] = target: T3, Aurora kinase A; assay: Inhibition of autophosphorylation of N-terminal Myc tagged aurora-A at T288 in human HeLa cells after 2 hrs; assay type: cell-based; method in brief: as §2
Aurora kinase B [10] = target: T2, Aurora kinase B; assay: Inhibition of full-length aurora-B (unknown origin) using 5FAMLRRASLG-CONH2 as substrate after 60 mins
Method in brief: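 Full-length Aurora-B/INCENP complex (1 nM) incubated with 1.5 μM 5FAM-LRRASLG-CONH2 peptide and 15 μM ATP in Tris pH 7.4 buffer with NaCl, MgCl2, DTT, Tween 20. Runs 60 min at room temperature, then EDTA stop. Microfluidic mobility-shift readout of percent conversion. Duplicate 8-point curves, 0.25 pM–200 μM final. IC50 by four-parameter logistic fit.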

[11] = Metabolic stability in human liver microsomes at 10 uM after 30 mins; assay type: ADME
Method in brief: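 Mixed-gender pooled human liver microsomes (1 mg/mL) incubated with compound at 10 μM plus NADPH 1 mM, UDPGA 2.5 mM and MgCl2 3 mM in 10 mM PBS at 37 °C, for 0 and 30 min. Cofactor-free controls included. Percent remaining measured by LC/MS.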

[12] = target: T4, Aurora kinase A (Homo sapiens) (UniProt O14965); details: 1 uM
T4 sequence (whole entry): T3 sequence (O14965 whole entry)

T2 sequence (Q96GD4 whole entry): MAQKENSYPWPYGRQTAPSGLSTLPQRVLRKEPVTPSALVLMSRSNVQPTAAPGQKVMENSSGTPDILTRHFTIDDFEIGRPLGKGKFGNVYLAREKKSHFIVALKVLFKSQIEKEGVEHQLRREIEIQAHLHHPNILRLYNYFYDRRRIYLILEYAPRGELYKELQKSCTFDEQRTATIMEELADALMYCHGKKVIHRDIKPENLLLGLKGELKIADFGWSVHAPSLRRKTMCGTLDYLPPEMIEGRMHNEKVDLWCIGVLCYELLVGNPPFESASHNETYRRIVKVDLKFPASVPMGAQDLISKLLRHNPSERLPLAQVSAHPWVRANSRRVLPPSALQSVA
Aurora kinase A (Homo sapiens, UniProt O14965, T217E), sequence (O14965 whole entry I57V/T217E): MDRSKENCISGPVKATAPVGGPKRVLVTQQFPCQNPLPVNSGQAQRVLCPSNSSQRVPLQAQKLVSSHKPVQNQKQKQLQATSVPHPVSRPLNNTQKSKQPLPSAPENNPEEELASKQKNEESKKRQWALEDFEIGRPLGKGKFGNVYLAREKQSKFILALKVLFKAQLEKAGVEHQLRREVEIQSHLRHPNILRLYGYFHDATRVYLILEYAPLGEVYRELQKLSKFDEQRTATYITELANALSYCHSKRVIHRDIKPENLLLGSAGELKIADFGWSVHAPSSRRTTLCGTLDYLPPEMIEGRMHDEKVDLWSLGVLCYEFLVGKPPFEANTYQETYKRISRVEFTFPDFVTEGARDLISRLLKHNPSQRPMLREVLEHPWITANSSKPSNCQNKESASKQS
Aurora kinase A (Homo sapiens, UniProt O14965, R220K), sequence (O14965 whole entry I57V/R220K): as the sequence (O14965 whole entry I57V/T217E) above, with E217T, R220K counted along it
Aurora kinase A (Homo sapiens, UniProt O14965, L215R), sequence (O14965 whole entry I57V/L215R): as the sequence (O14965 whole entry I57V/T217E) above, with L215R, E217T counted along it

Cc1nn(C)cc1-c1nc2c(Oc3ccc(C(=O)Nc4ccccc4)cc3)c(Cl)cnc2[nH]1
IC50 (Aurora kinase A [1]): 27 nM | IC50 (Aurora kinase A [2]): 27 nM | IC50 (Aurora kinase A [3]): 4110 nM | Vd (Mus musculus): 1.8 L/kg | GI50 [4]: 299 nM | IC50 [5]: 162 nM | GI50 (HCT-116): 2300 nM | IC50 (Aurora kinase B [6]): 24600 nM | IC50 (Aurora kinase A [7]): 65 nM | IC50 (Aurora kinase B [8]): 76800 nM | IC50 (Aurora kinase A [9]): 160 nM | IC50 (Aurora kinase B [10]): 12700 nM | metabolized at 0.5 h, 10 µM [11]: 9% | inhibition [12]: > 80%
